Test results from ChEMBL document CHEMBL1144993, “Imidazoline binding sites (IBS) profile modulation: key role of the bridge in determining I1-IBS or I2-IBS selectivity within a series of 2-phenoxymethylimidazoline analogues” (J Med Chem, 2003).
Values belong to the molecule of their own block, whether it stands above or below them.

How the values were obtained:
[1] = biological target: T1, Adrenergic receptor alpha-2 (Rattus norvegicus, UniProt P22086+P19328+P22909); experiment: Displacement of [3H]clonidine from rat cortex membrane Alpha-2 adrenergic receptors
T1 sequence (P22086 whole entry): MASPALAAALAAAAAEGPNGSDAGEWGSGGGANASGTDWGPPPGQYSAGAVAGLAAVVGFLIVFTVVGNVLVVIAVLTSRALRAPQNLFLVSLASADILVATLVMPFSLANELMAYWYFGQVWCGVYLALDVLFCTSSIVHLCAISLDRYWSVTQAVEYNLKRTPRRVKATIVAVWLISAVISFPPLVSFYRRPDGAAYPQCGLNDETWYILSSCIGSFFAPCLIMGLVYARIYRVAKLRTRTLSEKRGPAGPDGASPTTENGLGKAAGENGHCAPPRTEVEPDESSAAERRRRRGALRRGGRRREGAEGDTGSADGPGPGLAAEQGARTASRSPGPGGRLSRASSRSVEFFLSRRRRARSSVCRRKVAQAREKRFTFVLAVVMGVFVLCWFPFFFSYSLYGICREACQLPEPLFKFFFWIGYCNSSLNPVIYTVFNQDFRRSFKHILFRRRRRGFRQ
T1 sequence (P19328 whole entry): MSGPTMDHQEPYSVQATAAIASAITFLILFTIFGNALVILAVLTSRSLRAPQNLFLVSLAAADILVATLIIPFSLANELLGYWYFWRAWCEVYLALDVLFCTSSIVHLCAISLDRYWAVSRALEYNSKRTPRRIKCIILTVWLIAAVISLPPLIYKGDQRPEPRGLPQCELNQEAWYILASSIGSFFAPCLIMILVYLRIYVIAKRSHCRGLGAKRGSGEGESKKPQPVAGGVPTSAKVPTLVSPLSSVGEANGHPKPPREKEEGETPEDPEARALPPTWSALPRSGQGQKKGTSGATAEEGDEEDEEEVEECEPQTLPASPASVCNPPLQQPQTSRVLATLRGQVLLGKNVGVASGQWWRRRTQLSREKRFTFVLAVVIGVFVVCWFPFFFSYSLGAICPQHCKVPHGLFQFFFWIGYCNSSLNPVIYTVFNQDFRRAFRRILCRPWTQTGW
T1 sequence (P22909 whole entry): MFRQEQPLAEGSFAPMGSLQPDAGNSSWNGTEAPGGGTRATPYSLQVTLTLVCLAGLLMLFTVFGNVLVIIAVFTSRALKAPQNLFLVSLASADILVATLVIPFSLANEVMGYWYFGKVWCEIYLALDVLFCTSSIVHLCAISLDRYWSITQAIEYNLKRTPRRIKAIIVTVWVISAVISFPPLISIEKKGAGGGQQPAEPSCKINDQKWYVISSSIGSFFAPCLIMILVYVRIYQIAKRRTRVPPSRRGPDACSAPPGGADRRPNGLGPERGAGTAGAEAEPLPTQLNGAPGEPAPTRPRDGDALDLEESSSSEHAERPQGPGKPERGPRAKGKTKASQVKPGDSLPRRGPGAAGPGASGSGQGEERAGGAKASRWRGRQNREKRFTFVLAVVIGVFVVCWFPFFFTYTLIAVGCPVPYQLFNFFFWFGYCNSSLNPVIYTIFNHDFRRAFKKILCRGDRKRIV
Summary of the method: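 Rat cerebral cortex membranes (200 μg protein) incubated with 5 nM [3H]-clonidine and 10–12 competitor concentrations in 50 mM Tris-HCl pH 7.4, 45 min at 25 °C. Nonspecific binding with 10 μM phentolamine. GF/B filtration, scintillation counting, triplicate points.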

Oryctolagus cuniculus [2] = experiment: Heart rate during 15 minute pretreatment with intracisternal compound administration; assay type: functional
Summary of the method: (§1)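 Male normotensive Zika rabbits (2.5–3.5 kg), pentobarbitone 40 mg/kg iv anesthesia, 38 °C, tracheotomized, pancuronium 1 mg/kg iv, ventilated. Test drug given intracisternally as 0.2 mL after equal CSF removal, total 300 μg/kg; vehicle group 100 μL saline ic. Clonidine 10 μg/kg iv 15 min later. MAP = diastolic + 1/3 pulse pressure; HR from pressure signal. Mean ± SEM, n = 4–5; repeated-measures ANOVA.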

Oryctolagus cuniculus [3] = experiment: Heart rate following 15 minute pretreatment with intracisternal compound administration and 10 ug/kg iv clonidine; assay type: functional; summary of the method: as §1
Oryctolagus cuniculus [4] = experiment: Mean arterial pressure following 15 minute pretreatment with intracisternal compound administration and 10 ug/kg iv clonidine; assay type: functional, Artery; summary of the method: as §1
Oryctolagus cuniculus [5] = experiment: Mean arterial pressure during 15 minute pretreatment with intracisternal compound administration; assay type: functional, Artery; summary of the method: as §1
[6] = Displacement of [125I]p-iodoclonidine from imidazoline receptor I-1 in rat pheochromocytoma cells
[7] = biological target: Imidazoline I2 binding site (Oryctolagus cuniculus); experiment: Displacement of [3H]idazoxan from imidazoline receptor I-2 of rabbit kidney membranes
[8] = Relative binding to imidazoline I2 and alpha-2 adrenergic receptors ([…])
[9] = Relative binding to imidazoline I2 and imidazoline I1 binding sites ([…])
[10] = Relative binding to imidazoline I1 and alpha-2 adrenergic receptors ([…])
[11] = Relative binding to imidazoline I1 and imidazoline I2 binding sites ([…])

Log Ki [1]: -5.93
Log Ki [7]: -6.91
Compound: CC(CC1=NCCN1)c1ccccc1 (stereo not given)

Log Ki [1]: -5.4
Compound: C[C@H](Cc1ccccc1)C1=NCCN1

Log Ki [1]: -5.7
Ratio [8]: 794
Ratio [9]: 1480
Ratio [10]: 0.54
Ratio [11]: 0.0007
Log Ki [7]: -8.6
Compound: c1ccc(CCC2=NCCN2)cc1 [PHENYZOLINE]

Log Ki [1]: -5.9
Log Ki [7]: -5.6
Compound: C[C@H](CC1=NCCN1)c1ccccc1

Ratio [8]: 7410
Ratio [9]: 10
Ratio [10]: 741
Ratio [11]: 0.1
Compound: C(=C\c1ccccc1)/C1=NCCN1

More lines, now with the values behind:

Compound: CC(Cc1ccccc1)C1=NCCN1 (stereo not given)
Log Ki [1]: -5.45
Heart rate (Oryctolagus cuniculus [2]): 363 beats min-1
Heart rate (Oryctolagus cuniculus [3]): 355 beats min-1
MAP (Oryctolagus cuniculus [4]): 91 mmHg
MAP (Oryctolagus cuniculus [5]): 99 mmHg

Compound: c1ccc([C@@H]2C[C@H]2C2=NCCN2)cc1
Log Ki [6]: -6.46

Compound: C[C@@H](CC1=NCCN1)c1ccccc1
Log Ki [1]: -5.8
Log Ki [7]: -7

Compound: c1ccc(C2CC2C2=NCCN2)cc1 (stereo not given)
Log Ki [6]: -7.76

Compound: CC(Oc1ccccc1)C1=NCCN1 (stereo not given)
Ratio [8]: 0.04
Ratio [9]: 0.11
Ratio [10]: 0.32
Ratio [11]: 8.71

Compound: C[C@@H](Cc1ccccc1)C1=NCCN1
Log Ki [1]: -5.3

Compound: c1ccc([C@H]2C[C@@H]2C2=NCCN2)cc1
Log Ki [6]: -7.93
